Test results as given in ChEMBL document CHEMBL1126550, “Nanomolar-affinity, non-peptide oxytocin receptor antagonists” (J Med Chem, 1993).

Assays:
Oxytocin receptor = target: T1, Oxytocin receptor (Rattus norvegicus, UniProt P70536); experiment: Inhibition of radioligand [3H]oxytocin binding at the oxytocin (OT) receptor in rat uterine tissue
T1 sequence (P70536 whole entry): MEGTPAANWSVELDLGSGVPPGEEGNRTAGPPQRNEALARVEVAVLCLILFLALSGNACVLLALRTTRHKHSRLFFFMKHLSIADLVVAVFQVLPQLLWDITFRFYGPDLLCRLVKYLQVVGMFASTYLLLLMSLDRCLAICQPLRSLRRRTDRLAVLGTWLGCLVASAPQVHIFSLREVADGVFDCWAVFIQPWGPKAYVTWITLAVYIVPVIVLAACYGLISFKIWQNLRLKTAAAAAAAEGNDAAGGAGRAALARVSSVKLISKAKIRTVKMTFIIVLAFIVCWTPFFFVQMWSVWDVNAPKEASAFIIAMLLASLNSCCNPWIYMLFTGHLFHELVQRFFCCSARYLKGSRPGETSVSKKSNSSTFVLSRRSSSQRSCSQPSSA
How it was run: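 Uteri taken from rats given diethylstilbestrol dipropionate (0.3 mg/kg ip, 18–24 h before), crude membranes. 1 nM [3H]OT (30–60 Ci/mmol), equilibrium 60 min at 22 °C in 50 mM Tris-HCl, 5 mM MgCl2, 0.1% BSA, pH 7.4. Nonspecific binding with 1 mM unlabeled OT. Filtered on glass fiber. Initial single-concentration screen, then IC50 from seven concentrations by linear regression.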

Vasopressin V2 receptor = Vasopressin V2 receptor (Rattus norvegicus, UniProt Q00788); experiment: Inhibition of radioligand [3H]-AVP binding to the vasopressin V2 receptor in rat kidney tissue
Chain of Vasopressin V2 receptor (Q00788 whole entry): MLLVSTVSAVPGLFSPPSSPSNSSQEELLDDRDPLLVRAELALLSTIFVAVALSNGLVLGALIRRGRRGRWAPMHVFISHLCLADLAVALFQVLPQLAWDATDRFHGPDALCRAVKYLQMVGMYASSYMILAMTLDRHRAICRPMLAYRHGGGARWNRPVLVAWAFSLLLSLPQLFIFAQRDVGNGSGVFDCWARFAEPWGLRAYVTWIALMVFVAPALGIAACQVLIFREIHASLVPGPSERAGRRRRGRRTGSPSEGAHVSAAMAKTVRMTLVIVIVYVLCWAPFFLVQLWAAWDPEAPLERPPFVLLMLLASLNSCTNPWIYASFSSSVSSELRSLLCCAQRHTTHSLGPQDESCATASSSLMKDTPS
How it was run: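 [3H]AVP (80–90 Ci/mmol) at 2 nM competed on crude membranes from male rat kidney medulla (V2 sites). Equilibrium 30 min at 30 °C in 100 mM Tris-HCl, 5 mM MgCl2, 0.1% BSA, 50 μM PMSF, 50 μg/mL bacitracin, pH 8.0. Nonspecific binding with 10 μM unlabeled AVP. Glass-fiber filtration. IC50 by linear regression of % inhibition vs log concentration, seven concentrations.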

Vasopressin V1 receptor = Vasopressin V1 receptor (Rattus norvegicus, UniProt P48974+P30560); experiment: Inhibition of radioligand [3H]AVP binding to the vasopressin V1 receptor in rat liver tissue
How it was run: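 Crude membranes from male rat liver (V1 sites) competed with 1 nM [3H]AVP (80–90 Ci/mmol). Equilibrium 30 min, 30 °C, buffer 100 mM Tris-HCl, 5 mM MgCl2, 0.1% BSA, 50 μM PMSF, 50 μg/mL bacitracin, pH 8.0. 10 μM unlabeled AVP for nonspecific binding. Filtration through glass-fiber filters. IC50 from linear regression over seven concentrations.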

IC50 (Oxytocin receptor) [nM]	IC50 (Vasopressin V2 receptor) [µM]	IC50 (Vasopressin V1 receptor) [nM]	Structure (SMILES)
480	> 3	> 3000	CC1(C)[C@@H]2CC[C@@]1(CS(=O)(=O)N1CCC3(C=Cc4ccccc43)CC1)[C@@](O)(CNC(=O)CC13CC4CC(CC(C4)C1)C3)C2
770	> 10	> 10000	CC1(C)[C@@H]2CC[C@@]1(CS(=O)(=O)N1CCC3(C=Cc4ccccc43)CC1)[C@@](O)(CC#N)C2
45	5.5	1500	CC1(C)[C@@H]2CC[C@@]1(CS(=O)(=O)N1CCC3(CCc4ccccc43)CC1)[C@@H](NC(=O)[C@H](N)Cc1c[nH]cn1)C2
270	> 3	> 3000	CC1(C)[C@@H]2CC[C@@]1(CS(=O)(=O)N1CCC3(CCc4ccccc43)CC1)[C@@H](N1C(=O)CCC1C(=O)O)C2 (stereo not given in full)
19	1.9	500	CC1(C)[C@@H]2CC[C@@]1(CS(=O)(=O)N1CCC3(CCc4ccccc43)CC1)[C@@H](N1C(=O)CN(CCCn3ccnc3)C1=O)C2
61	3	> 300	CN(C)CC(=O)NCC(=O)N[C@H]1C[C@H]2CC[C@]1(CS(=O)(=O)N1CCC3(CCc4ccccc43)CC1)C2(C)C
110	5.1	> 300	CC1(C)[C@@H]2CC[C@@]1(CS(=O)(=O)N1CCC3(C=Cc4ccccc43)CC1)[C@@](O)(CNC(=O)C1CCCNC1)C2 (stereo not given in full)
30	5.2	710	CC1(C)[C@@H]2CC[C@@]1(CS(=O)(=O)N1CCC3(CCc4ccccc43)CC1)[C@@H](NC(=O)CCC1CCCNC1)C2 (stereo not given in full)
36	> 0.3	> 300	CC1(C)[C@@H]2CC[C@@]1(CS(=O)(=O)N1CCC3(CCc4ccccc43)CC1)[C@@H](N1C(=O)NC(Cc3cccnc3)C1=O)C2 (stereo not given in full)
200	14	2900	CC1(C)[C@@H]2CC[C@@]1(CS(=O)(=O)N1CCC3(CCc4ccccc43)CC1)[C@@H](NC(=O)C(N)CS(N)(=O)=O)C2 (stereo not given in full)
150	30	2700	CC(=O)NCC[C@@]1(O)C[C@H]2CC[C@]1(CS(=O)(=O)N1CCC3(C=Cc4ccccc43)CC1)C2(C)C
410	> 0.3	> 3000	CC1(C)[C@@H]2CC[C@@]1(CS(=O)(=O)N1CCC3(CCc4ccccc43)CC1)[C@@H](NC(=O)CCC(=O)O)C2
92	> 3	> 3000	CC1(C)[C@@H]2CC[C@@]1(CS(=O)(=O)N1CCC3(CCc4ccccc43)CC1)[C@@H](NC(=O)C1CNC(=O)N1)C2 (stereo not given in full)
79	> 1	> 1000	CC1(C)[C@@H]2CC[C@@]1(CS(=O)(=O)N1CCC3(C=Cc4ccccc43)CC1)[C@@](O)(CCNC(=O)c1ccncc1)C2
570	> 10	> 1000	CC1(C)[C@@H]2CC[C@@]1(CS(=O)(=O)N1CCC3(CCc4ccccc43)CC1)[C@@H](NC(=O)CCCc1ccccc1)C2
42	2.2	430	CC(C)C[C@H](N)C(=O)NC[C@@]1(O)C[C@H]2CC[C@]1(CS(=O)(=O)N1CCC3(C=Cc4ccccc43)CC1)C2(C)C
150	> 3	3000	CC1(C)[C@@H]2CC[C@@]1(CS(=O)(=O)N1CCC3(CCc4ccccc43)CC1)[C@@](O)(CN1CCCC1=O)C2
390	26	7600	CC(=O)N[C@H]1C[C@H]2CC[C@]1(CS(=O)(=O)N1CCC3(CCc4ccccc43)CC1)C2(C)C
12	2.4	890	CC1(C)[C@@H]2CC[C@@]1(CS(=O)(=O)N1CCC3(CCc4ccccc43)CC1)[C@@H](NC(=O)[C@@H](N)CCS(C)(=O)=O)C2

IC50 (Oxytocin receptor) [nM]	IC50 (Vasopressin V2 receptor) [µM]	IC50 (Vasopressin V1 receptor) [nM]	Structure (SMILES)
16	2	600	CC1(C)[C@@H]2CC[C@@]1(CS(=O)(=O)N1CCC3(CCc4ccccc43)CC1)[C@@H](N1C(=O)NC(Cc3c[nH]cn3)C1=O)C2 (single isomer, unassigned; isomer A)
3.2	0.57	160	CC1(C)[C@@H]2CC[C@@]1(CS(=O)(=O)N1CCC3(CCc4ccccc43)CC1)[C@@H](N1C(=O)NC(CCC(N)=O)C1=O)C2 (stereo not given in full)
180	9.3	3500	CC1CCC(=O)N1[C@H]1C[C@H]2CC[C@]1(CS(=O)(=O)N1CCC3(CCc4ccccc43)CC1)C2(C)C (stereo not given in full)
180	10	1200	CC1(C)[C@@H]2CC[C@@]1(CS(=O)(=O)N1CCC3(C=Cc4ccccc43)CC1)[C@@](O)(CNC(=O)c1ccncc1)C2
140	> 3	> 3000	CC1(C)[C@@H]2CC[C@@]1(CS(=O)(=O)N1CCC3(CCc4ccccc43)CC1)[C@@H](NC(=O)CCn1ccnc1)C2
150	> 8	3000	CC(C)(C(=O)N[C@H]1C[C@H]2CC[C@]1(CS(=O)(=O)N1CCC3(CCc4ccccc43)CC1)C2(C)C)c1c[nH]cn1
45	> 3	> 300	CC1(C)[C@@H]2CC[C@@]1(CS(=O)(=O)N1CCC3(C=Cc4ccccc43)CC1)[C@@](O)(CNC(=O)Cc1c[nH]cn1)C2
21	3.8	1100	CC1(C)[C@@H]2CC[C@@]1(CS(=O)(=O)N1CCC3(CCc4ccccc43)CC1)[C@@H](N1C(=O)C3CCC(=N)N3C1=O)C2 (stereo not given in full)
16	1.9	700	CC1(C)[C@@H]2CC[C@@]1(CS(=O)(=O)N1CCC3(CCc4ccccc43)CC1)[C@@H](NC(=O)N(CCc1c[nH]cn1)CCS(C)(=O)=O)C2
650	> 10	10000	CC1(C)[C@@H]2CC[C@@]1(CS(=O)(=O)N1CCC3(CCc4ccccc43)CC1)[C@@H](NC(=O)C1CCCCC1)C2
35	5.1	480	CC1(C)[C@@H]2CC[C@@]1(CS(=O)(=O)N1CCC3(C=Cc4ccccc43)CC1)[C@@](O)(CNC(=O)Cc1ccncc1)C2
60	5.5	1700	CC1(C)[C@@H]2CC[C@@]1(CS(=O)(=O)N1CCC3(CCc4ccccc43)CC1)[C@@H](N1CCC(N)C1=O)C2 (stereo not given in full)
50	4.8	680	CC1(C)[C@@H]2CC[C@@]1(CS(=O)(=O)N1CCC3(C=Cc4ccccc43)CC1)[C@@](O)(CNC(=O)c1n[nH]c(N)n1)C2
23	8.6	4000	CC1(C)[C@@H]2CC[C@@]1(CS(=O)(=O)N1CCC3(CCc4ccccc43)CC1)[C@@H](NC(=O)N(CCC(=O)O)CCc1c[nH]cn1)C2
450	13	3200	CC1(C)[C@@H]2CC[C@@]1(CS(=O)(=O)N1CCC3(CCc4ccccc43)CC1)/C(=N\O)C2
32	3	3000	CC1(C)[C@@H]2CC[C@@]1(CS(=O)(=O)N1CCC3(CCc4ccccc43)CC1)[C@@H](NC(=O)[C@@H](Cc1c[nH]cn1)NC(=O)CCC(N)=O)C2
460	> 3	> 3000	CC1(C)[C@@H]2CC[C@@]1(CS(=O)(=O)N1CCC3(CCc4ccccc43)CC1)[C@@H](NC(N)=O)C2
580	> 3	> 3000	CC(C)C[C@@H](N)C(=O)N[C@H]1C[C@H]2CC[C@]1(CS(=O)(=O)N1CCC3(CCc4ccccc43)CC1)C2(C)C
10000	> 3	> 3000	CC1(C)[C@H]2CC[C@]1(CS(=O)(=O)N1CCC3(CCc4ccccc43)CC1)[C@@H](NC(=O)Cc1c[nH]cn1)C2

Structure (SMILES)	IC50 (Oxytocin receptor) [nM]	IC50 (Vasopressin V2 receptor) [µM]	IC50 (Vasopressin V1 receptor) [nM]
CC1(C)[C@@H]2CC[C@@]1(CS(=O)(=O)N1CCC3(CCc4ccccc43)CC1)[C@@H](NC(=O)NC1CN3CCC1CC3)C2 (single isomer, unassigned; isomer A)	47	8.7	1700
CC1(C)[C@@H]2CC[C@@]1(CS(=O)(=O)N1CCC3(CCc4ccccc43)CC1)[C@@H](NC(=O)C1CN3CCC1CC3)C2 (stereo not given in full)	29	5.5	530
